Assay results gathered from unrelated publications.
Cell line: K562

SMILES | observed | mode | method | time | setting | IC50 [µM]
CCCCCC/C=C1\CC2C=CC=CC1C2C1CCCCC1=O (centres unmarked) | cell growth or viability | – | flow cytometry | – | – | 0.017
Cc1c(O)c(=O)ccn1CCO | cell growth or viability | – | MTT | 72 h | – | ≥ 100
CCCON(Cc1ccc(C(=O)NO)cc1)C(=O)Nc1ccc(N(C)C)cc1 | cell growth or viability | – | ATP luminescence | 72 h | – | 7.68
CC(C)[C@H](N)C(=O)N1CCC[C@H]1B(O)O | cell growth or viability | – | ATP luminescence | 48 h | – | > 60
O=C1CCCCC1C1C2C=CC=CC1C(CCCCOC1CCCCO1)=C2 (centres unmarked) | cell growth or viability | – | flow cytometry | – | – | 0.027
C[C@@H](O)C(=O)CCCCCCC(=O)Nc1ccccc1 | cell growth or viability | – | thymidine uptake | – | – | 62.5
CC(=O)O[C@@H]1OC=C2[C@@H](OC(C)=O)C[C@H]3[C@]4(C)CC[C@H]5C(C)(C)CCC[C@]5(C)[C@H]4C[C@@H](O)[C@]3(C)[C@H]21 | NF-κB activity | inhibitor | luciferase | – | TNF-stimulated | 6
O=C1NCCc2[nH]c(-c3ccncc3)cc21 | cell growth or viability | – | – | – | – | > 10
COC(=O)Nc1nc2ccc(Oc3ccc(NC(=O)Nc4cc(C(F)(F)F)ccc4F)cc3)cc2s1 | cell growth or viability | – | XTT | 72 h | – | 0.081
CC(C)C[C@H](NC(=O)[C@H](Cc1ccccc1)NC(=O)c1cnccn1)B(O)O | cell growth or viability | – | ATP luminescence | – | – | 0.0056
N[C@@H](CC(=O)N1CCN(C(c2ccc(F)cc2)c2ccc(F)cc2)CC1)C(=O)N1Cc2ccccc2C1 | cell growth or viability | – | ATP luminescence | 48 h | – | 40.8
O=C1CCCCC1C1C2C=CC=CC1C(CCN1C(=O)c3ccccc3C1=O)=C2 (centres unmarked) | cell growth or viability | – | flow cytometry | – | – | 0.011
CCCCN(Cc1ccc(C(=O)NO)cc1)C(=O)Nc1ccccc1 | cell growth or viability | – | ATP luminescence | 72 h | – | 2.25
O=C1CCCCC1C1C2C=CC=CC1/C(=C/Cc1ccccc1)C2 (centres unmarked) | cell growth or viability | – | flow cytometry | – | – | 0.038
CN1c2ccccc2C(=O)N2[C@H](C(=O)Nc3ccc(C(=O)Nc4ccccc4N)cc3)Cc3c([nH]c4ccccc34)[C@@H]12 | cell growth or viability | – | – | – | – | 1.9
CC(=O)OCCC1=CC2C=CC=CC1C2C1CCCCC1=O (centres unmarked) | cell growth or viability | – | flow cytometry | – | – | 0.039
CC(=O)O[C@H](C)C(=O)CCCCCCC(=O)Nc1ccccc1 | cell growth or viability | – | thymidine uptake | – | – | > 100
